ChEMBL document CHEMBL3627597, “Synthesis of Fluorine-Containing Phosphodiesterase 10A (PDE10A) Inhibitors and the In Vivo Evaluation of F-18 Labeled PDE10A PET Tracers in Rodent and Nonhuman Primate” (J Med Chem, 2015)

How the values were obtained:
Blood [1] = assay: Biodistribution in Sprague-Dawley rat blood at 1.48 to 2.22 MBq, iv measured at 5 mins by gamma counting analysis; type: ADME, organism-based; conditions: in vivo
In short: (§1)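 Male Sprague-Dawley rats (250 - 400 g), tail-vein injection of 1.48 - 2.22 MBq radiotracer under 2.5% isoflurane in oxygen; n=4 per time point, euthanized at 5, 30 and 60 min p.i. Brain regions obtained by gross dissection; peripheral tissues collected. Samples weighed, gamma-counted against a diluted-injectate standard; %ID/g calculated.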

Liver [2] = assay: Biodistribution in Sprague-Dawley rat liver at 1.48 to 2.22 MBq, iv measured at 5 mins by gamma counting analysis; type: ADME, organism-based; conditions: in vivo; in short: as §1
Kidney [3] = assay: Biodistribution in Sprague-Dawley rat kidney at 1.48 to 2.22 MBq, iv measured at 5 mins by gamma counting analysis; type: ADME, organism-based; conditions: in vivo; in short: as §1
Muscle tissue [4] = assay: Biodistribution in Sprague-Dawley rat muscle at 1.48 to 2.22 MBq, iv measured at 5 mins by gamma counting analysis; type: ADME, organism-based; conditions: in vivo; in short: as §1
Rattus norvegicus [5] = assay: Biodistribution in Sprague-Dawley rat fat tissue at 1.48 to 2.22 MBq, iv measured at 5 mins by gamma counting analysis; type: ADME, organism-based, Adipose tissue; conditions: in vivo; in short: as §1
Bone [6] = assay: Biodistribution in Sprague-Dawley rat bone at 1.48 to 2.22 MBq, iv measured at 5 mins by gamma counting analysis; type: ADME, organism-based, Bone element; conditions: in vivo; in short: as §1
Brain [7] = assay: Biodistribution in Sprague-Dawley rat brain at 1.48 to 2.22 MBq, iv measured at 5 mins by gamma counting analysis; type: ADME, organism-based; conditions: in vivo; in short: as §1
Blood [8] = assay: Biodistribution in Sprague-Dawley rat blood at 1.48 to 2.22 MBq, iv measured at 30 mins by gamma counting analysis; type: ADME, organism-based; conditions: in vivo, 0.5 h; in short: as §1
Liver [9] = assay: Biodistribution in Sprague-Dawley rat liver at 1.48 to 2.22 MBq, iv measured at 30 mins by gamma counting analysis; type: ADME, organism-based; conditions: in vivo, 0.5 h; in short: as §1
Kidney [10] = assay: Biodistribution in Sprague-Dawley rat kidney at 1.48 to 2.22 MBq, iv measured at 30 mins by gamma counting analysis; type: ADME, organism-based; conditions: in vivo, 0.5 h; in short: as §1
Muscle tissue [11] = assay: Biodistribution in Sprague-Dawley rat muscle at 1.48 to 2.22 MBq, iv measured at 30 mins by gamma counting analysis; type: ADME, organism-based; conditions: in vivo, 0.5 h; in short: as §1
Rattus norvegicus [12] = assay: Biodistribution in Sprague-Dawley rat fat tissue at 1.48 to 2.22 MBq, iv measured at 30 mins by gamma counting analysis; type: ADME, organism-based, Adipose tissue; conditions: in vivo, 0.5 h; in short: as §1
Bone [13] = assay: Biodistribution in Sprague-Dawley rat bone at 1.48 to 2.22 MBq, iv measured at 30 mins by gamma counting analysis; type: ADME, organism-based, Bone element; conditions: in vivo, 0.5 h; in short: as §1
Brain [14] = assay: Biodistribution in Sprague-Dawley rat brain at 1.48 to 2.22 MBq, iv measured at 30 mins by gamma counting analysis; type: ADME, organism-based; conditions: in vivo, 0.5 h; in short: as §1
Blood [15] = assay: Biodistribution in Sprague-Dawley rat blood at 1.48 to 2.22 MBq, iv measured at 60 mins by gamma counting analysis; type: ADME, organism-based; conditions: in vivo, 1 h; in short: as §1
Liver [16] = assay: Biodistribution in Sprague-Dawley rat liver at 1.48 to 2.22 MBq, iv measured at 60 mins by gamma counting analysis; type: ADME, organism-based; conditions: in vivo, 1 h; in short: as §1
Kidney [17] = assay: Biodistribution in Sprague-Dawley rat kidney at 1.48 to 2.22 MBq, iv measured at 60 mins by gamma counting analysis; type: ADME, organism-based; conditions: in vivo, 1 h; in short: as §1
Muscle tissue [18] = assay: Biodistribution in Sprague-Dawley rat muscle at 1.48 to 2.22 MBq, iv measured at 60 mins by gamma counting analysis; type: ADME, organism-based; conditions: in vivo, 1 h; in short: as §1
Rattus norvegicus [19] = assay: Biodistribution in Sprague-Dawley rat fat tissue at 1.48 to 2.22 MBq, iv measured at 60 mins by gamma counting analysis; type: ADME, organism-based, Adipose tissue; conditions: in vivo, 1 h; in short: as §1
Bone [20] = assay: Biodistribution in Sprague-Dawley rat bone at 1.48 to 2.22 MBq, iv measured at 60 mins by gamma counting analysis; type: ADME, organism-based, Bone element; conditions: in vivo, 1 h; in short: as §1
Brain [21] = assay: Biodistribution in Sprague-Dawley rat brain at 1.48 to 2.22 MBq, iv measured at 60 mins by gamma counting analysis; type: ADME, organism-based; conditions: in vivo, 1 h; in short: as §1
Striatum = assay: Biodistribution in Sprague-Dawley rat striatum at 1.48 to 2.22 MBq, iv measured at 30 mins by gamma counting analysis; type: ADME, organism-based; conditions: in vivo, 0.5 h; in short: as §1
[22] = Ratio of drug level in striatum to cerebellum in Sprague-Dawley rat at 1.48 to 2.22 MBq, iv measured at 5 to 30 mins by gamma counting analysis; type: ADME, organism-based; conditions: in vivo
In short: (§2)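 Striatum, cerebellum and cortex obtained by gross dissection from Sprague-Dawley rats (250 - 400 g, n=4 per time point) after tail-vein injection of 1.48 - 2.22 MBq under isoflurane anesthesia. Tissues weighed and gamma-counted with an injectate standard to give %ID/g; ratios taken from striatal versus non-target uptake.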

Nucleic Acid = assay: Ratio of drug level in striatum to cortex in Sprague-Dawley rat at 1.48 to 2.22 MBq, iv measured at 5 to 30 mins by gamma counting analysis; type: ADME, organism-based; conditions: in vivo; in short: as §2

SMILES | Drug uptake (Blood [1]) [% ID/g] | Drug uptake (Liver [2]) [% ID/g] | Drug uptake (Kidney [3]) [% ID/g] | Drug uptake (Muscle tissue [4]) [% ID/g] | Drug uptake (Rattus norvegicus [5]) [% ID/g] | Drug uptake (Bone [6]) [% ID/g] | Drug uptake (Brain [7]) [% ID/g] | Drug uptake (Blood [8]) [% ID/g] | Drug uptake (Liver [9]) [% ID/g] | Drug uptake (Kidney [10]) [% ID/g] | Drug uptake (Muscle tissue [11]) [% ID/g] | Drug uptake (Rattus norvegicus [12]) [% ID/g] | Drug uptake (Bone [13]) [% ID/g] | Drug uptake (Brain [14]) [% ID/g] | Drug uptake (Blood [15]) [% ID/g] | Drug uptake (Liver [16]) [% ID/g] | Drug uptake (Kidney [17]) [% ID/g] | Drug uptake (Muscle tissue [18]) [% ID/g] | Drug uptake (Rattus norvegicus [19]) [% ID/g] | Drug uptake (Bone [20]) [% ID/g] | also measured
Cn1cc(-c2ccncc2)c(-c2ccc(OCc3cc(CCC[18F])c4ccccc4n3)cc2)n1 | 0.459 | 9.99 | 2.471 | 0.223 | 0.22 | 0.222 | 0.114 | 0.345 | 5.67 | 1.364 | 0.178 | 0.491 | 1.418 | 0.046 | 0.345 | 6.79 | 1.216 | 0.103 | 0.368 | 2.037 | Drug uptake (Brain [21]): 0.026 % ID/g; Drug uptake (Striatum): Active; Ratio [22]: > 2; Ratio (Nucleic Acid): > 2
Cn1cc(-c2ccncc2)c(-c2ccc(OCc3cc(OCCOCCOCC[18F])c4ccccc4n3)cc2)n1 | 0.699 | 4.74 | 5.969 | 0.419 | 0.225 | 0.487 | 0.353 | 0.771 | 1.53 | 1.793 | 0.488 | 0.254 | 0.441 | 0.509 | 0.646 | 0.527 | 1.037 | 0.379 | 0.123 | 0.49 | Drug uptake (Brain [21]): 0.421 % ID/g; Drug uptake (Striatum): Active
Cn1cc(-c2ccncc2)c(-c2ccc(OCc3cc(COCC[18F])c4ccccc4n3)cc2)n1 | 0.44 | 3.99 | 0.981 | 0.155 | 0.139 | 0.133 | 0.213 | 0.424 | 0.987 | 0.632 | 0.265 | 0.139 | 0.17 | 0.353 | 0.401 | 0.554 | 0.485 | 0.228 | 0.066 | 0.337 | Drug uptake (Brain [21]): 0.343 % ID/g; Drug uptake (Striatum): Active

Continued, in another order:

Drug uptake (Blood [1]) [% ID/g] | Drug uptake (Liver [2]) [% ID/g] | Drug uptake (Kidney [3]) [% ID/g] | Drug uptake (Muscle tissue [4]) [% ID/g] | Drug uptake (Rattus norvegicus [5]) [% ID/g] | Drug uptake (Bone [6]) [% ID/g] | Drug uptake (Brain [7]) [% ID/g] | Drug uptake (Blood [8]) [% ID/g] | Drug uptake (Liver [9]) [% ID/g] | Drug uptake (Kidney [10]) [% ID/g] | Drug uptake (Muscle tissue [11]) [% ID/g] | Drug uptake (Rattus norvegicus [12]) [% ID/g] | Drug uptake (Bone [13]) [% ID/g] | Drug uptake (Brain [14]) [% ID/g] | Drug uptake (Blood [15]) [% ID/g] | Drug uptake (Liver [16]) [% ID/g] | Drug uptake (Kidney [17]) [% ID/g] | Drug uptake (Muscle tissue [18]) [% ID/g] | Drug uptake (Rattus norvegicus [19]) [% ID/g] | Drug uptake (Bone [20]) [% ID/g] | SMILES | also measured
0.471 | 10.16 | 1.799 | 0.227 | 0.343 | 0.421 | 0.128 | 0.416 | 4.01 | 1.351 | 0.174 | 0.352 | 4.055 | 0.094 | 0.201 | 3.1 | 0.573 | 0.107 | 0.222 | 5.62 | Cn1cc(-c2ccncc2)c(-c2ccc(OCc3cc(C[18F])c4ccccc4n3)cc2)n1 | Drug uptake (Brain [21]): 0.069 % ID/g; Drug uptake (Striatum): Active; Ratio [22]: > 2; Ratio (Nucleic Acid): > 2
0.353 | 6.87 | 1.887 | 0.339 | 0.404 | 0.522 | 0.41 | 0.376 | 3 | 1.034 | 0.236 | 0.576 | 4.035 | 0.191 | 0.15 | 1.6 | 0.533 | 0.092 | 0.477 | 6.3 | Cn1cc(-c2ccncc2)c(-c2ccc(OCc3cc([18F])c4ccccc4n3)cc2)n1 | Drug uptake (Brain [21]): 0.125 % ID/g; Drug uptake (Striatum): Active; Ratio [22]: > 2; Ratio (Nucleic Acid): > 2
